The source made the active and inactive calls.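 How the source made its calls: active means compounds blocking phage killing of the bacteria by at least 50% at some tested dose; inactive means the rest.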

For experiment [1], the system named is E. coli UTI89 K1F phage lysis inhibition, OD600. Description: protection from K1F lysis, OD600 growth read-out – E. coli UTI89, K1F phage, C7 control, bacterial capsule biogenesis inhibitors, confirmation (AID 504358). The conditions noted are these: for CC50: measured here: cytotoxicity. The gist of the method:
(§1)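 material = E. coli UTI89 K1 cells with K1F phage | also added = K1F phage, added after compound pre-exposure | times = compound pre-exposure 1.25 h at 37 °C shaking, then 3 h phage infection | detection = absorbance at 600 nm, before infection and 3 h after | evaluation = phage lysis inferred from OD600 3 h after phage infection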

Test in experiment [2]: as above
The conditions noted are these: E. coli UTI89 K1F phage lysis inhibition, OD600; for SI: measured here: selectivity index CC50/IC50, stronger effect = higher value. A digest of the protocol:
as §1

In the case of `CCOc1ccc(-c2cc(NC(=O)c3c(F)cccc3F)c(C(=O)O)s2)cc1`, in experiment [1], the IC50 is 6.2 µM and the CC50 amounted to 66.7 µM. Further, the SI in experiment [2] amounted to 10.8.

Take `O=C(O)c1cc(-c2cccc(Cl)c2)nc2cc3ccccc3cc12`: in experiment [2], the outcome was inactive.

With `O=C(ONc1ccc(N=NC(=O)c2ccccc2O)cc1)c1ccccc1`, in experiment [1], the IC50 was 3.3 µM and the half-maximal cytotoxic concentration (CC50) came out at 45.1 µM. Also, in experiment [2], the SI was found to be 13.7.

For `CC1=NN2C(=N)/C(=C\c3ccc(SCc4ccco4)o3)C(=O)N=C2S1`, in experiment [1], the IC50 was 22.6 µM and the CC50 was greater than 100 µM. The SI in experiment [2] was 4.4.

In the case of `COc1ccc(OC)c(-c2cc(C(=O)O)c3cc4ccccc4cc3n2)c1`, the result in experiment [2] was inactive.

On to `Cc1ccc(C2c3c(oc4cc(C)c(C)cc4c3=O)C(=O)N2CCCN2CCOCC2)cc1` (stereo unspecified), for which the CC50 in experiment [1] stood at 44.4 µM. In experiment [2], the result was inactive.

Take `O=C(COc1ccc(Cl)cc1Cl)Nc1ccc(C(=O)Nc2ccccc2C(=O)O)cc1`: the CC50 in experiment [1] came to 45.3 µM.

As for `O=C(O)c1cc(-c2c[nH]c3ccccc23)nc2cc3ccccc3cc12`, in experiment [2], the result was inactive.

As for `O=C(NCc1cc([N+](=O)[O-])ccc1O)c1cccnc1Sc1ccccc1Cl`, in experiment [1], the half-inhibitory concentration (IC50) is 26.1 µM and the CC50 was greater than 100 µM. Besides, the SI in experiment [2] is greater than 3.8.

In the case of `COc1ccc2nc(NC(=O)c3ccc(Br)s3)sc2c1`, in experiment [1], the IC50 is 10.6 µM and the CC50 is greater than 100 µM. Further, the SI in experiment [2] is greater than 9.4.

For `O=C(NCc1cc([N+](=O)[O-])ccc1O)c1cccnc1Sc1ccccc1`, the CC50 in experiment [1] was greater than 100 µM.

On to `CC1(C(=O)O)CCC(C(=O)Nc2ccc3ccccc3c2)C1(C)C` (stereo unspecified), for which, in experiment [1], the IC50 is 69.8 µM and the CC50 is greater than 100 µM. The SI in experiment [2] is greater than 1.4.

As to `Cc1cc(C)c2c(=O)c(-c3cc(C(=O)O)c4cc5ccccc5cc4n3)coc2c1`, in experiment [2], the outcome was inactive.

In the case of `O=C(Nc1ccncc1)c1ccc2ncsc2c1`, in experiment [1], the IC50 is 3 µM and the CC50 was greater than 100 µM. Also, the SI in experiment [2] was greater than 33.

With `C=CCOc1ccc(C2c3c(oc4ccccc4c3=O)C(=O)N2CCCN2CCOCC2)cc1` (stereo unspecified), the CC50 in experiment [1] is greater than 100 µM. In addition, in experiment [2], the result was inactive.

For the origin of these results see PubChem BioAssay AID504358 (Southern Research Specialized Biocontainment Screening …, 2011).
